Source: PubChem
This is a sample that favours compounds with a hit; in the whole collection about 4.1% have one here.
KCNQ1 pot = potentiators or activators of KCNQ1 channel, primary screen, cell-based, thallium flux, high-throughput | 310,000 tested, 0.35% active | AID 2648, 2010 | CHO-K1 KCNQ1, thallium flux FluxOR fluorescence; hits give high values | B-score at 10 µM | Potassium voltage-gated channel subfamily KQT member 1 (Homo sapiens), P51787;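 active = fluorescence ratio B-score, a plate-corrected score, at least three library SD, with initial intensity B-score within 5 SD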
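Material: CHO-K1 cells stably expressing KCNQ1. Medium: assay buffer for compound exposure, DMSO matched across wells. Reagent: K+/Tl+ depolarizing stimulus. Compound dosing: single-concentration screen. Times: 37 °C overnight plating, 90-min dark dye load, 20-min compound pretreatment. Technique: FluxOR Tl+ flux fluorescence.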
KCC2 mod = KCC2 cotransporter modulators, thallium flux, primary screen, cell-based, HEK293 KCC2, FluoZin-2 fluorescence, MLSMR | B-score of Tl+ flux slope (higher = more flux/activation; lower = inhibition) at 10 µM | 190,000 tested, 2.2% active | KCC2 cells, thallium flux FluoZin-2 fluorescence | Solute carrier family 12 member 5 (Homo sapiens), Q9H2X9;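 active = thallium flux slope and its plate-corrected score both differing from the plate sample mean at a set confidence after two filtering rounds, in either direction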;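 note: slope of fluorescence scaled to starting intensity during 10 to 20 s after thallium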
Target sequence (Q9H2X9 whole entry, looked up): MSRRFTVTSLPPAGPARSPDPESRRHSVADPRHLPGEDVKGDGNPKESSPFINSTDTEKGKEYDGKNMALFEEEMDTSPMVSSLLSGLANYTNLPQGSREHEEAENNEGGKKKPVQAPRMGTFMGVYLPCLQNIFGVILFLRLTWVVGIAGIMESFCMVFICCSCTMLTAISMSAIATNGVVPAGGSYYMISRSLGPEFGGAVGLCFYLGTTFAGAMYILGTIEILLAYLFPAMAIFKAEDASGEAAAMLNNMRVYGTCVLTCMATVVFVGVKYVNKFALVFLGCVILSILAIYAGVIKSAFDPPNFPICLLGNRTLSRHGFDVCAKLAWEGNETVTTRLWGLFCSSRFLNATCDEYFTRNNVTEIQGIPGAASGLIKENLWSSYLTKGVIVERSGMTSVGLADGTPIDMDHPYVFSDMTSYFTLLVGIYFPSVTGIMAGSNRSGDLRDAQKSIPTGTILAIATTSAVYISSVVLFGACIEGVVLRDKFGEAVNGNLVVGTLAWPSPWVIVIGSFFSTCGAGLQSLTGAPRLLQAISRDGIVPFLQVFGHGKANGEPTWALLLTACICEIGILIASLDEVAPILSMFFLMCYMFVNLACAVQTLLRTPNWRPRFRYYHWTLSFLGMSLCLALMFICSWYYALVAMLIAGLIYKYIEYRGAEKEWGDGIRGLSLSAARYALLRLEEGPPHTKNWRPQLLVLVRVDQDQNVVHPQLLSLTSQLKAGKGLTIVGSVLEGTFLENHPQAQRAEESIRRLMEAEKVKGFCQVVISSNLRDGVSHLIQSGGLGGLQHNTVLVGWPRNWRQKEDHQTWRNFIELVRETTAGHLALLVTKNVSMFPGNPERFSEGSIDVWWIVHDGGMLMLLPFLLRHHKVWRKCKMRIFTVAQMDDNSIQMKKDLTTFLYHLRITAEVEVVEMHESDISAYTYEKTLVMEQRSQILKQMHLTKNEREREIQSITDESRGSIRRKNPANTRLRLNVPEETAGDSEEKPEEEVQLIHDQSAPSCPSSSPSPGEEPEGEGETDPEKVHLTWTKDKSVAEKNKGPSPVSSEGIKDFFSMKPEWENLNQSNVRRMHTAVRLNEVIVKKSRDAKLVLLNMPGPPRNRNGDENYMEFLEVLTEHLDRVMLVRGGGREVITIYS
hERG rescue = hERG rescue from dofetilide block, primary screen, cell-based, CHO-hERG, FluxOR thallium flux, dofetilide IC70; dofetilide IC70 present; 310,000 tested, 0.51% active; AID 1511, 2009; activation (rescue from dofetilide block), less the hit threshold, % at 10 µM; Voltage-gated inwardly rectifying potassium channel KCNH2 (Homo sapiens), Q12809;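 active = activation above the mean of controls blocked by dofetilide plus 5 SD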;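 note: thallium influx through hERG after potassium depolarization seen as dye fluorescence rise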
KCNK3 inh = human KCNK3 channel inhibitors, primary screen, CHO cells, FluxOR thallium flux, B-score; 340,000 tested, 0.84% active; Potassium channel subfamily K member 3 (Homo sapiens), O14649; AID 602410, 2012; B-score at 10 µM; FluxOR fluorescence; hits give low values;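 active = B-score under library mean minus 4 SD, starting fluorescence ratio at most library mean plus 5 SD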;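 note: more negative B-score means stronger inhibition of thallium flux through KCNK3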
KCNQ1 block = inhibitors of human KCNQ1 channel, primary screen, cell-based, thallium flux, high-throughput; B-score at 10 µM; 310,000 tested, 1.3% active; Potassium voltage-gated channel subfamily KQT member 1 (Homo sapiens), P51787; CHO-K1 KCNQ1, FluxOR thallium flux fluorescence; hits give high values; AID 2642, 2010;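 active = compounds whose thallium flux B-score, printed positive for inhibition, exceeds three library SD while starting fluorescence stays within three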;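 note: channel opened by potassium depolarization with thallium stimulus after 20 min compound exposure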
KCNK9 block = KCNK9 potassium channel inhibitors, primary screen, HEK293 cells, thallium flux; B-score at 10 µM; FluxOR thallium flux fluorescence; hits give low values; 310,000 tested, 1.2% active; AID 488922, 2010;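 active = ratio B-score over 3 SD below the library mean, with starting fluorescence within 5 SD of its mean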;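 note: negative B-score means less thallium flux so channel inhibition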
KCC2 secondary = KCC2 modulators in sodium-free buffer, confirmation, cell-based, HEK293 KCC2, thallium flux, secondary assay; AID 1713, 2009; FluoZin2 fluorescence; hits give high values; shares compounds with KCC2 mod; normalised thallium flux (F/F0 slope) at 10 µM; 3,700 tested, 15% active;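 active = thallium flux slope above the same plate's solvent-only control mean plus 3 SD; inconclusive = the two replicate wells disagree; inactive = no significant difference from solvent-only control wells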
KCC2 bumet counter = thallium flux persisting under bumetanide in KCC2 cells, confirmation, counter-screen for KCC2 modulator project, cell-based, HEK293 KCC2, FluoZin2, secondary assay 3; shares compounds with KCC2 mod; HEK293-KCC2 + bumetanide/ouabain; hits give high values; normalized thallium flux at 10 µM; 3,700 tested, 49% active;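 active = thallium entry rate above the same plate's blocked-transporter control wells by more than 3 SD; inconclusive = the two repeat wells disagree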;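 note: raw slope of fluorescence over initial fluorescence between 10 and 20 s after thallium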
KCC2 secondary2 = KCC2 modulators without ouabain present, confirmation, cell-based, HEK293 KCC2, thallium flux, FluoZin2, secondary assay 2. shares compounds with KCC2 mod. thallium flux FluoZin2 fluorescence; actives lie on both sides; F/F0 rise rate, 10–20 s post-thallium. normalized thallium flux at 10 µM. 3,700 tested, 23% active;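 active = thallium flux slope more than 3 SD above or below the plate's solvent-only control mean, mostly below; inconclusive = the two repeat wells disagreed; inactive = no significant shift from solvent-only controls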;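 note: raw slope with 0.1% DMSO as baseline and bumetanide as block control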
HEK293 Tl flux = thallium flux modulation in parental HEK cells, confirmation, counter-screen for KCC2 modulator project, cell-based, counterscreen 1 | shares compounds with KCC2 mod | HEK293 parental cells, thallium flux FluoZin2, ouabain; baseline-ratio fluorescence slope, 10–20 s after thallium | thallium flux rate (normalised fluorescence) at 10 µM | 3,700 tested, 46% active;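 active = thallium flux rate significantly above the same plate's solvent-only control wells, beyond their mean plus 3 SD; inconclusive = the two replicate wells gave conflicting results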
KCC2 ouabain = KCC2 inhibitors and activators, ouabain retest, confirmation, HEK-KCC2 cells; HEK293-KCC2, thallium flux FluoZin2 fluorescence; bidirectional: low = inhibitor, high = activator; raw Tl+ flux slope (below DMSO = inhibition, above = activation) at 10 µM; shares compounds with KCC2 mod; 3,700 tested, 48% active; AID 1717, 2009;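 active = thallium flux slope beyond 3 SD from same-plate DMSO control mean in most replicates, usually higher, sometimes lower; inconclusive = repeat tests gave conflicting results; inactive = no significant difference from controls in most replicates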;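 note: slope of initial-normalized fluorescence between seconds 10 and 20 after thallium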
HEK293 Tl flux2 = native HEK Tl+ uptake effects, second counter-screen – HEK cells, counterscreen 2, counter-screen for KCC2 modulator project, confirmation | shares compounds with KCC2 mod | HEK293 parental, thallium flux FluoZin-2 fluorescence slope | thallium flux slope at 10 µM | 3,700 tested, 33% active | AID 1718, 2009;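 active = thallium flux slope above the same plate's solvent-control mean plus 3 SD in both duplicate wells; inconclusive = duplicate wells that disagreed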;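 note: run without ouabain in cells lacking the KCC2 cotransporter; slope of fluorescence scaled to its starting value between 10 and 20 s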
* marks the source's active call; other numbers are inactive results; i = inactive; u = inconclusive; x = not tested or not shown.

SMILES	KCNQ1 pot	KCC2 mod	hERG rescue	KCNK3 inh	KCNQ1 block	KCNK9 block	KCC2 secondary	KCC2 bumet counter	KCC2 secondary2	HEK293 Tl flux	KCC2 ouabain	HEK293 Tl flux2
Cc1ncc(CO)c(/C=N/NC(=O)c2ccc(O)cc2)c1O	i	-0.0569	-6.9	i	i	i	x	x	x	x	x	x
COc1cccc(C2c3c(oc4ccc(F)cc4c3=O)C(=O)N2CCCN2CCOCC2)c1 (stereo not drawn)	i	11.1*	-8.3	i	i	i	0.00707	0.0107*	0.0301	0.0133*	u	0.0135*
O=[N+]([O-])c1cc(S(=O)(=O)Nc2cccc(C(F)(F)F)c2)ccc1-n1nnc2ccccc21	i	-3.22*	-8.1	i	i	i	0.00701	0.00556	0.0305	0.00733	0.0149*	u
Oc1c(I)cc(I)c2cccnc12	i	77.9*	-5.2	i	i	i	0.0107	0.0779*	0.037	0.0439*	0.0842*	0.0132*
Fc1ccc(/C=N/NC(=S)Nc2ccc(Cl)cc2Cl)cc1	i	7.56*	-2.9	i	i	i	0.00991	0.0179*	0.0299	0.0117*	0.0287*	u
CCCN1CCC(=O)NC1=S	x	x	x	i	x	x	x	x	x	x	x	x
O=C(NC(=S)Nc1ccccc1N1CCOCC1)c1ccc(Br)cc1	i	x	-5.2	i	i	i	x	x	x	x	x	x
CCCC(=O)N(CCN1CCOCC1)c1nc2c(OC)ccc(OC)c2s1	i	x	-13.6	i	i	i	x	x	x	x	x	x
O=C(CCC1CCCCC1)NCCS(=O)(=O)N1CCN(c2ccc(F)cc2)CC1	i	x	-12.2	i	i	i	x	x	x	x	x	x
c1ccc(-c2n[nH]c3ccccc23)cc1	i	-2.9*	-8.3	i	i	i	0.00773	0.00611	0.0297	0.00659	0.0199	0.0096
C/C(Cl)=C\Cn1c(O)c(N=NC(N)=S)c2cc(Br)ccc21	19*	35.6*	26.4*	i	i	i	0.00591	0.0289*	0.0543*	0.0425*	0.0622*	0.0295*
N#CC1=C(N)NC(SCc2ccccc2)=C(C#N)C12CCCC2	i	-1.63	-15.9	i	i	i	x	x	x	x	x	x
Cc1ccccc1C(=O)N1CCC(C(=O)Nc2cc(C(F)(F)F)ccc2N2CCCC2)CC1	i	x	-14.4	i	i	i	x	x	x	x	x	x
COc1ccc(-c2nc(CN3CCN(Cc4ccccc4)CC3)c(C)o2)cc1	i	x	-5.7	i	i	i	x	x	x	x	x	x
CCNC(=O)CSc1nnc(-c2cccc(S(=O)(=O)N3CCOCC3)c2)o1	x	x	x	i	x	x	x	x	x	x	x	x
Cc1ccccc1CN1[C@@H]2c3ccccc3C[C@@H]2OCCS1(=O)=O	i	x	-8.8	i	i	i	x	x	x	x	x	x
Oc1ccc(Cl)c2cccnc12	x	x	x	i	x	x	x	x	x	x	x	x
CC1=CSC2=NC(=O)/C(=C\c3cccn3-c3ccccc3)C(=N)N12	i	0.683	-5.2	i	i	i	x	x	x	x	x	x
NC(=O)N/N=C/c1ccccc1OCc1cccc2ccccc12	i	x	-5.3	i	i	i	x	x	x	x	x	x
O=C(Nc1nc(-c2ccccc2)cs1)c1cccs1	i	-1.15	-13.2	i	i	i	u	0.00941*	0.0314	0.0073	u	0.0099
c1ccc(-c2nc(N3CCNCC3)nc3ccccc23)cc1	i	-0.117	-11.4	i	i	i	x	x	x	x	x	x
COC(=O)C1=C(C(=O)OC)[C@@H]2N(Cc3ccccc3)c3ccccc3[C@@]23C[C@@H](C(=O)OC)N(C(C)=O)C3=N1	i	-1.13*	-1.5	i	i	i	0.00727	0.00463	0.0343	0.0073	0.0208	0.0109
Cc1ccc(C)c(S(=O)(=O)N2CCN(CC(=O)N3CCc4ccccc4C3)CC2)c1	i	-4.14*	-8.0	i	i	i	0.0072	0.00585	0.0298	0.00675	0.0218*	u
CC12CCC3c4ccc(O)cc4CCC3C1CCC2=O (stereo not drawn)	x	x	x	i	x	x	x	x	x	x	x	x
O=C(Nc1ccc(Cl)cc1F)C1CCCN(C2=NS(=O)(=O)c3ccccc32)C1 (stereo not drawn)	x	x	x	i	x	x	x	x	x	x	x	x
CN1CCN(S(=O)(=O)c2cccc(C(=O)Nc3nc(-c4ccccc4)cs3)c2)CC1	i	-3.04*	-18.4	i	i	i	0.0184	0.00445	0.0269	u	0.0141	0.0105
O=C(NC(=S)Nc1nc(-c2cccc([N+](=O)[O-])c2)cs1)c1ccccc1Cl	i	4.8*	1.3	i	i	i	0.00726	0.00793*	0.0305	0.0123*	0.0238*	0.0139*
Cn1c(N)c(C(=O)COC(=O)c2ccc([N+](=O)[O-])o2)c(=O)n(C)c1=O	i	-0.352	-4.4	i	i	i	x	x	x	x	x	x
c1ccc(-c2nc3ccccn3c2NCc2ccc3c(c2)OCO3)cc1	i	-1.13	-27.9	i	i	i	x	x	x	x	x	x
